The values below come from PubChem BioAssay.

Assay [1] is described as follows: reducers of endogenous Her2 protein level, primary screen, SKBR3 breast tumor cells, AlphaScreen, ATP viability (AID 461;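 active = Her2 level under about 52% in both replicate screens, with viability over 70% of control, limit read from the data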;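 as to Her2 level: lower value means less Her2 protein in the cells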;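 as to viability: percent of carrier control wells set as 100% viability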). The note with it: 18-24 h, measured here: SKBR3 viability, ATP luminescence, at 10 µM. Background: Alpha assays give light when donor and acceptor beads are brought close together.
Assay [2] addresses Receptor tyrosine-protein kinase erbB-2 (Homo sapiens) (UniProt P04626). Described as above. The note with it: 18-24 h, at 10 µM, stronger effect = lower value.
Assay [3] can be described thus: SK-BR-3 cell growth inhibitors, pilot screen, 24 h, human (AID 572;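 active = viability at or below 10% of carrier control in both of two separate runs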;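 also: compound exposure lasted between 18 and 24 h rather than exactly 24 h; 100% = carrier-treated control wells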). The note with it: SK-BR-3 viability, CellTiter-Glo luminescence, at 10 µM, stronger effect = lower value. (In ATP-based viability assays light output follows the ATP content of the culture.)
Assay [4] can be described thus: HUVEC growth inhibition – cell-based, human, primary screen (AID 575;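 active = viability at or below 30% in both replicate assays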;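 also: 100% = median of untreated cell wells with 0.1% DMSO on each plate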). The note with it: HUVEC proliferation, CellTiter-Glo luminescence, 72 h; at 10 µM; stronger effect = lower value. Summed up:
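Assay system: Primary human umbilical vein endothelial cells | Quantity: 1250 cells per well | Medium: Supplemented EBM, 2% fetal bovine serum | Detection: CellTiter-Glo luminescence measuring cellular ATP | Read-out: % viability vs DMSO wells | Plate: Collagen-coated 384-well format | Times: 72 h exposure, 37 °C, 5% CO2, 30 min RT equilibration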

A short description of assay [5]: growth inhibitors of H69AR lung tumor, primary screen, human, duplicate replicates (AID 580;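 active = viability at or under a set limit in both replicates, limit being median viability minus 3 SD, cut at about 48% in these data, passing the limit was not always enough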;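 also: 100% = mean luminescence of untreated wells and 0% = no signal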). The note with it: H69AR lung tumor cells viability, ATP luminescence, 72 h; at 10 µM; stronger effect = lower value.
Assay [6] can be described thus: reversal of MRP1-mediated doxorubicin resistance, pilot screen, H69AR cells, doxorubicin co-treatment (AID 601;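 active = viability loss from added drug above about 55%, and viability with drug at most 40%, in both replicates, limit read from the data, passing the limit was not always enough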). Conditions: CellTiter-Glo, 72 h, at 10 µM; for differential viability (reversal): stronger effect = higher value.
Assay [7] is described as follows: 384-well plate pilot, post-Golgi transport modulator project, inhibition of yeast transport mutant growth (AID 636; in the data active = inhibition above about 31%). Conditions: absorbance 615 nm, about 18 h, stronger effect = higher value.
Assay [8] can be described thus: growth suppression of yeast trafficking mutant, preliminary HTS, modulators of trafficking downstream of Golgi apparatus project, 1536-format plate, OD 615 nm (AID 637). The note with it: yeast transport mutant growth, absorbance 615 nm, 18 h; stronger effect = higher value.
Where [9] appears, read: H69AR cells + 2 uM doxorubicin, measured here: viability with 2 uM doxorubicin, stronger effect = lower value.
Where [10] appears, read: H69AR cells, compound alone cytotoxicity.

Active and inactive are the calls of the source. Rule as the data show it, unless noted: active = inhibition above about 30%; inactive = the rest.

Chain of Receptor tyrosine-protein kinase erbB-2 (Homo sapiens) (P04626 whole entry, looked up): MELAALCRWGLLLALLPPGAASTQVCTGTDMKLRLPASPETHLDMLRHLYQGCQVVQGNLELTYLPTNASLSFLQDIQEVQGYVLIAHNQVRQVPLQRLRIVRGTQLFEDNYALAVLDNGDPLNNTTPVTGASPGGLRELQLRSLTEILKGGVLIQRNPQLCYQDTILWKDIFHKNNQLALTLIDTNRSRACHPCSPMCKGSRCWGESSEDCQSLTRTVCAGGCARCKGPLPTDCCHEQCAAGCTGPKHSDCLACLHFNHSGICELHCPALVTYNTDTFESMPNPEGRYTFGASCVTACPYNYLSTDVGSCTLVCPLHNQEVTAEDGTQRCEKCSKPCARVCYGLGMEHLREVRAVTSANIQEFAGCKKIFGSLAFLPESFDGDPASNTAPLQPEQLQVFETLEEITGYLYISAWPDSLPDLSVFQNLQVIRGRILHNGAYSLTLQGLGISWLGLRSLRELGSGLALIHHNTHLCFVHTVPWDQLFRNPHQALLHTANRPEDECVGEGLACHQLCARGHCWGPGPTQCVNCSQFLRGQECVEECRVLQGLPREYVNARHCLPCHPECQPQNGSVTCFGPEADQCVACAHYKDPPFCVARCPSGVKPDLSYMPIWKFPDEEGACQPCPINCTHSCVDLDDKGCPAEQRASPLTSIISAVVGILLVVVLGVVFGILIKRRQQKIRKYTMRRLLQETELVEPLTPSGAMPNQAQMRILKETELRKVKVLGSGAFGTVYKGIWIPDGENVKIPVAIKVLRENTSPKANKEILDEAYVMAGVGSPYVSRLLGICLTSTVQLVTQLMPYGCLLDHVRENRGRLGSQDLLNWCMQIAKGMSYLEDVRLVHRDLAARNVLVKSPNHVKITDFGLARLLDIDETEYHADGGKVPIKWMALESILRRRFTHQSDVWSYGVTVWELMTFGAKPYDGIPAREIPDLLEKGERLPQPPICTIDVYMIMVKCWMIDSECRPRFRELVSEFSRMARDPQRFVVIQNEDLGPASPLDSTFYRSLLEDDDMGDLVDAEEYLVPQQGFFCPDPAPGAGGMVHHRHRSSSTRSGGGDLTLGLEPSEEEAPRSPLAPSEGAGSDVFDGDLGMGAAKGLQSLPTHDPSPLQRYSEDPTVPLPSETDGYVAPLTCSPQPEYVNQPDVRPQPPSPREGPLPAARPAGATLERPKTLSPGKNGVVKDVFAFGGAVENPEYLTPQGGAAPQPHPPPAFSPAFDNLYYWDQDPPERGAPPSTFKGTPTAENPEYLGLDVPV

Broadly, the viability is a read-out of living cells in per cent, often relative to untreated cells. A word on the inhibition: it is the relative decrease from the control value, in per cent. Turning to `COC(=O)c1cc(Br)c(=O)n(Cc2cccnc2)c1`, the viability was 108% in assay [1]; 108% (inactive) in assay [3]; 95.9% (inactive) in assay [4]; 97.3% (inactive) in assay [5]; 80.3% in assay [6] (setting [9]); 97.3% in assay [6] (setting [10]). Besides, the Her2 level in assay [2] is 81.5% (inactive). For the same compound, the differential viability (reversal) in assay [6] (H69AR cells + 2 uM doxorubicin) was 17% (inactive). The inhibition in assay [7] is -3.95% (inactive); in assay [8] it was 0.18% (inactive).

`COC(=O)Nc1ccc(S(=O)(=O)N(C)CC(F)(F)C(F)F)cc1`: the viability was 107% in assay [1]; 107% (inactive) in assay [3]; 107% (inactive) in assay [4]; 93.1% (inactive) in assay [5]; 94.2% in assay [6] (setting [9]); 93.1% in assay [6] (setting [10]). Further, the Her2 level in assay [2] was 102% (inactive). For the same compound, the differential viability (reversal) in assay [6] (H69AR cells + 2 uM doxorubicin) is -1.14% (inactive). Moreover, the inhibition in assay [7] was -6.05% (inactive); in assay [8], 1.8% (inactive).

Regarding `Nc1ncnc2nc(SCCN3CCCCC3)[nH]c12`, the viability in assay [1] was 119%; in assay [3] it was 119% (inactive); in assay [4], 102% (inactive); in assay [5], 100% (inactive); in assay [6] (setting [9]) it was 97.3%; in assay [6] (setting [10]), 100%. In addition, in assay [2], the Her2 level is 88% (inactive). In addition, the differential viability (reversal) in assay [6] (H69AR cells + 2 uM doxorubicin) was 3.13% (inactive). Besides, the inhibition in assay [7] was 3.29% (inactive); in assay [8] it was -5.32% (inactive).

`CCc1nc(SCC(=O)Nc2nccs2)c2oc3ccccc3c2n1`: the viability is 91% in assay [1]; 91% (inactive) in assay [3]; 109% (inactive) in assay [4]; 37.4% (active) in assay [5]; 42.6% in assay [6] (setting [9]); 37.4% in assay [6] (setting [10]). In addition, in assay [2], the Her2 level is 87.5% (inactive). For the same compound, the differential viability (reversal) in assay [6] (H69AR cells + 2 uM doxorubicin) was -5.17% (inactive). Besides, the results for the inhibition in assay [7] and in assay [8] were -7.43% (inactive) and -7% (inactive), respectively.

Take `c1ccc(-n2cnc3cc(NCc4ccccn4)ccc32)cc1`: the viability was 109% in assay [1]; 109% (inactive) in assay [3]; 102% (inactive) in assay [4]; 86.4% (inactive) in assay [5]; 84% in assay [6] (setting [9]); 86.4% in assay [6] (setting [10]). In assay [2], the Her2 level is 90.5% (inactive). For the same compound, the differential viability (reversal) in assay [6] (H69AR cells + 2 uM doxorubicin) was 2.47% (inactive). Besides, the inhibition in assay [7] is -5.27% (inactive); in assay [8], 2.7% (inactive).

Regarding `CC(C)(C)Cc1nc(-c2ccccn2)no1`, the viability in assay [1] is 95.5%; in assay [3], 95.5% (inactive); in assay [4], 88.4% (inactive); in assay [5] it was 100% (inactive); in assay [6] (setting [9]), 92.9%; in assay [6] (setting [10]) it was 100%. The Her2 level in assay [2] was 114% (inactive). Besides, the differential viability (reversal) in assay [6] (H69AR cells + 2 uM doxorubicin) was 7.35% (inactive). Also, the inhibition in assay [7] was -1.82% (inactive); in assay [8], -3.67% (inactive).

For the compound `COc1ccc(N2CCN(C(c3cccc(OC)c3OC)c3nnnn3C3CCCC3)CC2)cc1` (stereo not given), the viability in assay [1] was 88%; in assay [3], 88% (inactive); in assay [4], 94.4% (inactive); in assay [5], 88.5% (inactive); in assay [6] (setting [9]) it was 88.9%; in assay [6] (setting [10]), 88.5%. The Her2 level in assay [2] was 121% (inactive). Besides, the differential viability (reversal) in assay [6] (H69AR cells + 2 uM doxorubicin) is -0.405% (inactive). Besides, the inhibition in assay [7] was 4.61% (inactive); in assay [8] it was -2.06% (inactive).

Turning to `O=C(CN(CCc1ccccc1)C(=O)CN1C(=O)COc2ccccc21)NCc1ccco1`, the viability was 88.5% in assay [1]; 88.5% (inactive) in assay [3]; 102% (inactive) in assay [4]; 78.6% (inactive) in assay [5]; 78% in assay [6] (setting [9]); 78.6% in assay [6] (setting [10]). Further, the Her2 level in assay [2] was 87.5% (inactive). Also, the differential viability (reversal) in assay [6] (H69AR cells + 2 uM doxorubicin) was 0.605% (inactive). Besides, the inhibition in assay [7] was -0.65% (inactive); in assay [8], -1.15% (inactive).

As for `COc1cc(NC(=O)c2cc(OC)c(OC)c(OC)c2)c(OC)cc1NC(=O)CN1CCCCC1`, the viability in assay [1] was 86.5%; in assay [3] it was 86.5% (inactive); in assay [4], 67.9% (inactive); in assay [5], 65.9% (inactive); in assay [6] (setting [9]) it was 77.6%; in assay [6] (setting [10]), 65.9%. Besides, the Her2 level in assay [2] is 68.5% (inactive). In addition, in assay [6] (H69AR cells + 2 uM doxorubicin), the differential viability (reversal) was -11.7% (inactive). The inhibition in assay [7] was -5.27% (inactive); in assay [8] it was -7.5% (inactive).

As to `CCc1nccn1S(=O)(=O)c1ccc(C)c(C)c1`, the viability in assay [1] is 119%; in assay [3], 119% (inactive); in assay [4], 96.7% (inactive); in assay [5], 99.6% (inactive); in assay [6] (setting [9]), 86.9%; in assay [6] (setting [10]), 99.6%. The Her2 level in assay [2] was 92.5% (inactive). The differential viability (reversal) in assay [6] (H69AR cells + 2 uM doxorubicin) is 12.7% (inactive). Further, the inhibition in assay [7] is -4.86% (inactive); in assay [8] it was 16.2% (inactive).

For `CCOc1ccc(-n2c(C)nc3c(cnn3-c3ccc(Cl)cc3)c2=O)cc1`, the viability is 95% in assay [1]; 95% (inactive) in assay [3]; 80.3% (inactive) in assay [4]; 80.7% (inactive) in assay [5]; 86.8% in assay [6] (setting [9]); 80.7% in assay [6] (setting [10]). In assay [2], the Her2 level is 99.5% (inactive). In addition, the differential viability (reversal) in assay [6] (H69AR cells + 2 uM doxorubicin) is -6.13% (inactive). Moreover, the inhibition in assay [7] is -0.39% (inactive); in assay [8] it was -3.06% (inactive).

As to `COc1ccc2c(c1)C(C)=CC(C)(C)N2C(=O)C(C)N1C(=O)c2ccccc2C1=O` (stereo not given), the viability is 109% in assay [1]; 109% (inactive) in assay [3]; 81.6% (inactive) in assay [4]; 85.7% (inactive) in assay [5]; 87% in assay [6] (setting [9]); 85.7% in assay [6] (setting [10]). The Her2 level in assay [2] was 104% (inactive). Also, the differential viability (reversal) in assay [6] (H69AR cells + 2 uM doxorubicin) is -1.3% (inactive). For the same compound, the inhibition is -5.71% (inactive) in assay [7] and -3.33% (inactive) in assay [8].

As to `FC(F)(F)c1cc(-c2ccccc2)nc(N2CCCCC2)n1`, the viability in assay [1] is 101%; in assay [3], 101% (inactive); in assay [4] it was 101% (inactive); in assay [5], 98.1% (inactive); in assay [6] (setting [9]), 101%; in assay [6] (setting [10]), 98.1%. For the same compound, the Her2 level in assay [2] was 102% (inactive). In addition, the differential viability (reversal) in assay [6] (H69AR cells + 2 uM doxorubicin) was -3% (inactive). The inhibition in assay [7] is -4.53% (inactive); in assay [8] it was 5.57% (inactive).

For the compound `Cc1ccc(N(CC(=O)NCC2CCCO2)S(C)(=O)=O)cc1Cl` (stereo not given), the viability in assay [1] was 106%; in assay [3], 106% (inactive); in assay [4], 99.1% (inactive); in assay [5], 89.2% (inactive); in assay [6] (setting [9]) it was 92.6%; in assay [6] (setting [10]), 89.2%. Besides, in assay [2], the Her2 level was 82.5% (inactive). Also, the differential viability (reversal) in assay [6] (H69AR cells + 2 uM doxorubicin) was -3.35% (inactive). The inhibition was 1.41% (inactive) in assay [7] and -3% (inactive) in assay [8].
